# “And” between values parts separate entries of the source, which are not always exact repeats. Equal entries are not always repeated.
# Key:
# Mus musculus [1] = test: Antitumor activity against the ADJ/PC6 Plasmacytoma cells of the BALB/C mouse at a dose of 15 mg/kg after 38 days was determined in vivo; Value denoted as dead/test = 1/10; type: functional, organism-based; parameters: dose 15 mg/kg
# How it was run: (§1)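 Female Balb/C mice, 14–18 g, inoculated subcutaneously with 5 × 10^6 ADJ/PC6 cells in 0.1 mL PBS (day 0). Compounds suspended in olive oil, given intraperitoneally as a single dose (day 1) or triple dose (days 1, 2, 3). Groups usually of 10 animals; cisplatin positive control. Test ran about 38 days; activity read as mean tumor volume as percent of untreated control (T/C, %).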
# Mus musculus [2] = test: Number of deaths against the ADJ/PC6 Plasmacytoma cells of the BALB/C mouse at a dose of 20 mg/kg after 38 days was determined in vivo; type: functional, organism-based; parameters: dose 20 mg/kg
# Mus musculus [3] = test: Number of deaths against the ADJ/PC6 Plasmacytoma cells of the BALB/C mouse at a dose of 20 mg/kg after 37 days was determined in vivo; Value denoted as dead/test = 2/10; type: functional, organism-based; parameters: dose 20 mg/kg
# Mus musculus [4] = test: Antitumor activity against the ADJ/PC6 Plasmacytoma cells of the BALB/C mouse at a dose of 20 mg/kg after 38 days was determined in vivo; Value denoted as dead/test = 0/10; type: functional, organism-based; parameters: dose 20 mg/kg; how it was run: as §1
# Mus musculus [5] = test: Number of deaths against the ADJ/PC6 Plasmacytoma cells of the BALB/C mouse at a dose of 15 mg/kg after 38 days was determined in vivo; type: functional, organism-based; parameters: dose 15 mg/kg
# Rattus norvegicus [6] = test: Compound was tested for the increase in life span of L5222 Leukemia implanted rat at dose 20(60) mg/kg; type: functional, organism-based
# How it was run: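 BD IX rats, 3–6 months old, half female and half male, six per dose group, given 1 × 10^6 L 5222 cells in 1.0 mL physiological saline intraperitoneally (day 0). Complex dissolved in olive oil at 1 mg/mL; three injections on days 1, 2, 3 or 1, 5, 9. Scored as percent increased life span (ILS).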
# Mus musculus [7] = test: Antitumor activity against the ADJ/PC6 Plasmacytoma cells of the BALB/C mouse at a dose of 20 mg/kg after 37 days was determined in vivo; type: functional, organism-based; parameters: dose 20 mg/kg; how it was run: as §1
# Mus musculus [8] = test: Animals without tumor after the test against the ADJ/PC6 Plasmacytoma cells of the BALB/C mouse at a dose of 20 mg/kg after 37 days was determined in vivo; type: functional, organism-based; parameters: dose 20 mg/kg
# Mus musculus [9] = test: Animals without tumor after the test against the ADJ/PC6 Plasmacytoma cells of the BALB/C mouse at a dose of 15 mg/kg after 38 days was determined in vivo; type: functional, organism-based; parameters: dose 15 mg/kg
# Mus musculus [10] = test: Animals without tumor after the test against the ADJ/PC6 Plasmacytoma cells of the BALB/C mouse at a dose of 20 mg/kg after 38 days was determined in vivo; type: functional, organism-based; parameters: dose 20 mg/kg
# [11] = target: Estrogen receptor (Bos taurus) (UniProt Q9XSB5+P49884); test: In vitro inhibition of 1*10e-9 M [3H]estradiol binding to Estrogen receptor of calf uterine cytosol at 1*10e-5 M; type: protein assay
# How it was run: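 Competition of [3H]estradiol binding in calf uterine cytosol (final protein 5 mg/mL); bound and free ligand separated by dextran-coated charcoal; percent inhibition of binding reported.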
# Rattus norvegicus [12] = test: Compound was tested for the survival against L5222 Leukemia implanted rat at dose 20(60) mg/kg; type: functional, organism-based
# How it was run: (§2)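 BD IX rats (3–6 months old, half female, half male), six per dose group, given 1 × 10^6 L 5222 cells in 1.0 mL physiological saline i.p. on day 0. The complex was in olive oil at a final 1 mg/mL and given i.p. as three injections, on days 1, 2, 3 or days 1, 5, 9. Read-out is median survival day and percent ILS.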
# Rattus norvegicus [13] = test: Compound was tested for the survival against L5222 Leukemia implanted rat at dose 3.5(10.5) mg/kg; type: functional, organism-based; how it was run: as §2
# MDA-MB-231 = test: In vitro incorporation of [3H]thymidine into hormone-independent MDA-MB 231 breast cancer cells; type: functional, cell-based; details: Homo sapiens
# How it was run: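 MDA-MB 231 cells grown in McCoy 5a with 10% newborn calf serum and gentamycin, switched to 5% serum 1 h before the experiment. Compounds added from fresh 1000-fold Me2SO concentrates (final solvent 0.1%). [3H]Thymidine incorporation into TCA-precipitable material measured. Mean of triplicates.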
# Rattus norvegicus [14] = test: Compound was tested for the survival against L5222 Leukemia implanted rat at dose 3.5(10.5)mg/kg; type: functional, organism-based; how it was run: as §2
# ADJ/PC6 = test: In vitro incorporation of the [3H]thymidine into the ADJ/PC6 Plasmacytoma cells; type: functional, cell-based; details: Mus musculus
# How it was run: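 ADJ/PC6 tumor taken from passaged female Balb/C mice, minced and gently dispersed, then suspended in Eagle's MEM with 5% heat-inactivated horse serum, Hepes (5 mg/mL) and 0.1% Pluronic F 68, and filtered through gauze. Cells incubated 3 h at 37 °C with shaking, then pulsed with 1 μCi [methyl-3H]thymidine for 2 h. Ice-cold PBS stop, saline washes, sonication. Triplicates.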
# Mus musculus [15] = test: Antitumor activity against the ADJ/PC6 Plasmacytoma cells of the BALB/C mouse at a dose of 8 mg/kg after 37 days was determined in vivo; type: functional, organism-based; parameters: dose 8 mg/kg; how it was run: as §1
# Mus musculus [16] = test: Animals without tumor after the test against the ADJ/PC6 Plasmacytoma cells of the BALB/C mouse at a dose of 8 mg/kg after 37 days was determined in vivo; type: functional, organism-based; parameters: dose 8 mg/kg
# Mus musculus [17] = test: Number of deaths against the ADJ/PC6 Plasmacytoma cells of the BALB/C mouse at a dose of 8 mg/kg after 37 days was determined in vivo; type: functional, organism-based; parameters: dose 8 mg/kg
Substance,T/C (Mus musculus [1]) [%],Deaths (Mus musculus [2]),Deaths (Mus musculus [3]),T/C (Mus musculus [4]) [%],Deaths (Mus musculus [5]),ILS (Rattus norvegicus [6]) [%],T/C (Mus musculus [7]) [%],Activity (Mus musculus [8]),Activity (Mus musculus [9]),Activity (Mus musculus [10]),inhibition [11],Median day of survival (Rattus norvegicus [12]),Median day of survival (Rattus norvegicus [13]),ID50 (MDA-MB-231) [µM],Median day of survival (Rattus norvegicus [14]),ID50 (ADJ/PC6) [µM],T/C (Mus musculus [15]) [%],Activity (Mus musculus [16]),Deaths (Mus musculus [17])
"(+) R,R-dichloro-[1,2-bis(4-hydroxyphenyl)ethylenediamine]platinum (II)",1,0,2,0,1,175,0,8,7,7,11% and 13.7% and 9.7%,18,,,,,,,
CISPLATIN,,,,,,,,,,,,,17.5,0.65,14.5,9.5,0,10,0
